Measurements taken from ChEMBL document CHEMBL3232904, “Discovery of novel quinoline carboxylic acid series as DGAT1 inhibitors” (Bioorg Med Chem Lett, 2014).

Legend:
Cytochrome P450 1A1 = target: T1, Cytochrome P450 1A1 (Homo sapiens, UniProt P04798); assay: Induction of CYP1A1 (unknown origin); type: ADME
T1 sequence (P04798 whole entry): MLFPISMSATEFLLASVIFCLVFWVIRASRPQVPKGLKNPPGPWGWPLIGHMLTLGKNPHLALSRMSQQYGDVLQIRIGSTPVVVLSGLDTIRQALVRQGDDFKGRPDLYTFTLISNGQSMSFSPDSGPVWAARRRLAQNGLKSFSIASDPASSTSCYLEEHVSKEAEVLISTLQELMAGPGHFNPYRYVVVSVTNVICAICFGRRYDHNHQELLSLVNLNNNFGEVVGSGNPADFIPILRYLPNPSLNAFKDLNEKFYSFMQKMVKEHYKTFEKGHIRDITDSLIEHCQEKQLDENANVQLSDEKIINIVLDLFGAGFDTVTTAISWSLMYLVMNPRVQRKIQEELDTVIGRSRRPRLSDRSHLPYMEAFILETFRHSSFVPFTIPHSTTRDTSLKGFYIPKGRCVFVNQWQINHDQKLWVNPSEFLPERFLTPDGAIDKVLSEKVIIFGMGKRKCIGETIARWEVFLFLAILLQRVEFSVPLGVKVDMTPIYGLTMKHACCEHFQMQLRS

[1] = target: T2, Sterol O-acyltransferase 2 (Homo sapiens, UniProt O75908); assay: Inhibition of human ACAT2
T2 sequence (O75908 whole entry): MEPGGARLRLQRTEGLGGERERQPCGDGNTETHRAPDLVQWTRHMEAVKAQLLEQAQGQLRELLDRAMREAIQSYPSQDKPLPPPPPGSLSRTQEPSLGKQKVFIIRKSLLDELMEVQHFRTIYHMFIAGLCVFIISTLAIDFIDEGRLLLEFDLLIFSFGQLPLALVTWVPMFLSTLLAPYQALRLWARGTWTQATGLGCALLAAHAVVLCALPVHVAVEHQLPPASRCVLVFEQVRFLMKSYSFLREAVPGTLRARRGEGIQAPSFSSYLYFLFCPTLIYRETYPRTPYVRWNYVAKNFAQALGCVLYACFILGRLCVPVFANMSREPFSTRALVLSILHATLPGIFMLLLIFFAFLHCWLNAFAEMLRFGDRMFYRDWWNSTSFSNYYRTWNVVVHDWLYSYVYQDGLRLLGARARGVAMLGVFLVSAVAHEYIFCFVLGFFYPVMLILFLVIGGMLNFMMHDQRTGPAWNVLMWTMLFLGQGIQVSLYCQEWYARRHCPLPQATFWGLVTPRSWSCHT
Summary of the method: (§1)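 IC50 values are the average of at least two independent determinations.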

[2] = target: T3, Diacylglycerol O-acyltransferase 1 (Mus musculus, UniProt Q9Z2A7); assay: Inhibition of mouse DGAT1; summary of the method: as §1
T3 sequence (Q9Z2A7 whole entry): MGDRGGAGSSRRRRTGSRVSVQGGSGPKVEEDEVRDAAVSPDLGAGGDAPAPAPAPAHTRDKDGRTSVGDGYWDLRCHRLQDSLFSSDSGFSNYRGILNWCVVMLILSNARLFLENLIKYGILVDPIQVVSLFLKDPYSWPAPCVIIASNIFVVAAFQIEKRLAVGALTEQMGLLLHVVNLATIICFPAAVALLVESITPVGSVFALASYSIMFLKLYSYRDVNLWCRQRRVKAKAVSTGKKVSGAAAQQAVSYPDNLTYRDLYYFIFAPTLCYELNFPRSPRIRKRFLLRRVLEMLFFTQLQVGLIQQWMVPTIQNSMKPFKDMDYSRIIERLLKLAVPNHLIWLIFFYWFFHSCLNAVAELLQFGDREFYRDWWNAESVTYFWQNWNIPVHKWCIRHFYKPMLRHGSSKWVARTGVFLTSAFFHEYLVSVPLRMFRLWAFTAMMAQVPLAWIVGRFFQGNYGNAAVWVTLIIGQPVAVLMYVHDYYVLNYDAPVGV

Mus musculus [3] = assay: Reduction of postprandial plasma triglyceride level in C57BL/6J mouse at 1 mg/kg, po administered 15 mins prior to corn oil bolus challenge measured after 2 hrs relative to vehicle-treated control; type: functional; parameters: scale not given: the % may be the effect or the level left
Summary of the method: (§2)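 Vehicle is 20% hydroxypropyl-β-cyclodextrin; compound or vehicle is given 15 min before time 0. Mice receive a 0.25 mL corn oil bolus at time 0. Terminal blood is taken by heart puncture at 120 min. Plasma TG is measured by an enzymatic colorimetric kit with absorbance read at 600 nm. Values are the mean ± SEM from eight studies, as % reduction versus vehicle.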

Mus musculus [4] = assay: Reduction of postprandial plasma triglyceride level in C57BL/6J mouse at 3 mg/kg, po administered 15 mins prior to corn oil bolus challenge measured after 2 hrs relative to vehicle-treated control; type: functional; parameters: scale not given: the % may be the effect or the level left; summary of the method: as §2
[5] = target: T4, PXR (nuclear receptor subfamily 1 group I member 2) (Homo sapiens, UniProt O75469); assay: Activation of PXR (unknown origin) at 10 uM; type: ADME; conditions: read-out: FC
T4 sequence (O75469 whole entry): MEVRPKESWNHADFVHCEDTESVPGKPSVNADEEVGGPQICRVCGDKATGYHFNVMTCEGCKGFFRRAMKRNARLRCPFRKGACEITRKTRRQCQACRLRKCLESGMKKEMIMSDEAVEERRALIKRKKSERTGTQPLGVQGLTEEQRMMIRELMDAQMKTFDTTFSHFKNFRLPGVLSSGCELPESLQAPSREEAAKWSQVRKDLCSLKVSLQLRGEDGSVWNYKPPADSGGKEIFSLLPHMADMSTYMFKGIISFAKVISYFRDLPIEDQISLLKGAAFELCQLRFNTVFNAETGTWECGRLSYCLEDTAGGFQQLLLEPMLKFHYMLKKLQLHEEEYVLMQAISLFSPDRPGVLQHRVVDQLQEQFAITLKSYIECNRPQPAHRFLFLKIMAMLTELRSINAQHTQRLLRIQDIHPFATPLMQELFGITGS

[6] = AUC in rat at 10 mg/kg, po; type: ADME, organism-based; parameters: dose 10 mg/kg, route oral; conditions: plasma
Mus musculus [7] = assay: Reduction of plasma triglyceride level in C57BL/6J mouse at 3 mg/kg, po administered 15 mins prior to corn oil bolus challenge measured after 12 hrs relative to vehicle-treated control; type: functional; parameters: scale not given: the % may be the effect or the level left

Activity (Cytochrome P450 1A1): Active
IC50 [1]: 1100 nM
IC50 [2]: 10 nM
fold induction at 10 µM [5]: 1.4
AUC [6]: 79 µM·h
Structure (SMILES): Cc1cc(C(=O)Nc2ccccc2)c2ccc(-c3ccc([C@H]4CC[C@H](CC(=O)O)CC4)cc3)cc2n1
Activity (Mus musculus [3]): -94%
Activity (Mus musculus [4]): -100%
Activity (Mus musculus [7]): -79%
